Laboratory results: ChEMBL document CHEMBL5214977, “Discovery and Optimization of Quinoline Analogues as Novel Potent Antivirals against Enterovirus D68” (J Med Chem, 2022)
Calls of active or inactive are those of the source. The calls are words filed in the database; no cut-off is given here.

Legend:
[1] = tested on: enterovirus D68; assay: Antiviral activity against Enterovirus-D68 infected in human HeLa cells assessed as reduction in virus induced cytopathic effect incubated for […] by plaque reduction assay; type: functional, organism-based; settings: Enterovirus D
[2] = tested on: enterovirus D68; assay: Antiviral activity against Enterovirus-D68 STL-2014-12 infected in human RD cells assessed as reduction in virus induced cytopathic effect by measuring ATP level incubated for 72 hrs by cell titer-glo luminescent cell viability assay; type: functional, organism-based
Outline: (§1)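 RD cells seeded at 1.5 × 10^4/well and grown 24 h, then given 100 TCID50 virus plus compound in 3-fold dilutions (0.01–200 μM). DMSO control. Incubated 37 °C for 72 h; ATP read by CellTiter-Glo luminescence and normalized to uninfected and infected controls. EC50 is the concentration giving 50% CPE reduction. Strains: STL-2014-12, US/KY/14-18953, US/MO/14-18947, Fermon.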

[3] = Selectivity index, ratio of CC50 for human RD cells to EC50 for Enterovirus-D68 STL-2014-12 infected in human RD cells to; type: toxicity, cell-based
Outline: (§2)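 EC50 came from a CPE reduction assay. RD cells (1.5 × 10^4 per well, grown 24 h) were infected with 100 TCID50 of the named strain and given 3-fold dilutions from 0.01 to 200 μM. After 72 h at 37 °C, ATP was read by CellTiter-Glo and normalized to infected and uninfected controls. CC50 came from uninfected cells under the same dilutions, 72 h and ATP readout. SI = CC50/EC50.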

[4] = tested on: enterovirus D68; assay: Antiviral activity against Enterovirus-D68 US/KY/14-18953 infected in human RD cells assessed as reduction in virus induced cytopathic effect by measuring ATP level incubated for 72 hrs by cell titer-glo luminescent cell viability assay; type: functional, organism-based; settings: Enterovirus D, US/KY/14-18953, RD; outline: as §1
[5] = tested on: enterovirus D68; assay: Antiviral activity against Enterovirus-D68 fermon infected in human RD cells assessed as reduction in virus induced cytopathic effect by measuring ATP level incubated for 72 hrs by cell titer-glo luminescent cell viability assay; type: functional, organism-based; settings: Enterovirus D; outline: as §1
[6] = Selectivity index, ratio of CC50 for human RD cells to EC50 for Enterovirus-D68 US/KY/14-18953 infected in human RD cells; type: toxicity, cell-based; settings: read-out: Ratio CC50/EC50; outline: as §2
[7] = Selectivity index, ratio of CC50 for human RD cells to EC50 for Enterovirus-D68 fermon infected in human RD cells; type: toxicity, cell-based; settings: read-out: Ratio CC50/EC50; outline: as §2
[8] = tested on: enterovirus D68; assay: Antiviral activity against Enterovirus-D68 US/MO/14-18947 infected in human RD cells assessed as reduction in virus induced cytopathic effect by measuring ATP level incubated for 72 hrs by cell titer-glo luminescent cell viability assay; type: functional, organism-based; settings: Enterovirus D, US/MO/14-18947, RD; outline: as §1
[9] = Selectivity index, ratio of CC50 for human RD cells to EC50 for Enterovirus-D68 US/MO/14-18947 infected in human RD cells; type: toxicity, cell-based; settings: read-out: Ratio CC50/EC50; outline: as §2
[10] = C0 in Sprague-Dawley rat at 1 mg/kg, iv measured upto 24 hrs by LC-MS/MS analysis; type: ADME, organism-based; settings: in vivo
Outline: (§3)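 Male SD rats (6–9 or 6–8 weeks old, n = 3 per route) received a single 1 mg/kg iv or 5 mg/kg po dose. The vehicle was 5% DMSO/5% Solutol HS-15/90% water or 5% DMSO/95% HP-β-CD in water. Jugular blood was drawn into heparin at 0.083 (iv only), 0.25, 0.5, 1, 2, 4, 6 and 24 h. Plasma was analysed by LC-MS/MS. Values are mean ± SD.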

[11] = Half life in Sprague-Dawley rat at 1 mg/kg, iv measured upto 24 hrs by LC-MS/MS analysis; type: ADME, organism-based; settings: in vivo; outline: as §3
[12] = AUC(0 to t) in Sprague-Dawley rat at 1 mg/kg, iv measured upto 24 hrs by LC-MS/MS analysis; type: ADME, organism-based; design: dose 1 mg/kg, time < 24 hrs, route iv; settings: in vivo; outline: as §3
[13] = AUC (0 to infinity) in Sprague-Dawley rat at 1 mg/kg, iv measured upto 24 hrs by LC-MS/MS analysis; type: ADME, organism-based; design: dose 1 mg/kg, time < 24 hrs, route iv; settings: in vivo; outline: as §3
[14] = Half life in Sprague-Dawley rat at 5 mg/kg, po measured upto 24 hrs by LC-MS/MS analysis; type: ADME, organism-based; settings: in vivo; outline: as §3
[15] = Cmax in Sprague-Dawley rat at 5 mg/kg, po measured upto 24 hrs by LC-MS/MS analysis; type: ADME, organism-based; design: dose 5 mg/kg, time < 24 hrs, route po; settings: in vivo; outline: as §3
[16] = Tmax in Sprague-Dawley rat at 5 mg/kg, po measured upto 24 hrs by LC-MS/MS analysis; type: ADME, organism-based; settings: in vivo; outline: as §3
[17] = AUC (0 to t) in Sprague-Dawley rat at 5 mg/kg, po measured upto 24 hrs by LC-MS/MS analysis; type: ADME, organism-based; design: dose 5 mg/kg, time < 24 hrs, route po; settings: in vivo; outline: as §3
[18] = AUC (0 to infinity) in Sprague-Dawley rat at 5 mg/kg, po measured upto 24 hrs by LC-MS/MS analysis; type: ADME, organism-based; design: time < 24 hrs, dose 5 mg/kg, route po; settings: in vivo; outline: as §3
[19] = Oral bioavailability in Sprague-Dawley rat at 5 mg/kg measured upto 24 hrs by LC-MS/MS analysis; type: ADME, organism-based; settings: in vivo; outline: as §3
[20] = tested on: RD; assay: Cytotoxicity against human RD cells assessed as inhibition of cell viability by measuring ATP level incubated for 72 hrs by cell titer-glo luminescent cell viability assay; type: functional
Outline: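 Uninfected RD cells seeded at 1.5 × 10^4/well and grown 24 h, then exposed to compound in 3-fold dilutions (0.01–200 μM), with DMSO as cell control. ATP read by CellTiter-Glo luminescence after 72 h; CC50 is the 50% cytotoxic concentration.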

[21] = Metabolic stability in rat liver microsomes assessed as half life at 1 uM incubated upto 60 mins in presence of NADPH by LC-MS/MS analysis; type: ADME, Microsome; settings: 1 h
Outline: (§4)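 Test compound at 1 μM final was incubated at 37 °C with 0.5 mg/mL liver microsomal protein and 1 mM NADPH, alongside a no-NADPH control. Samples were quenched at 0, 5, 15, 30 and 60 min into solution containing verapamil internal standard, then centrifuged and analysed by LC-MS/MS. t1/2 and intrinsic clearance were derived from the extent of metabolism.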

[22] = Metabolic stability in Beagle dog liver microsomes assessed as half life at 1 uM incubated upto 60 mins in presence of NADPH by LC-MS/MS analysis; type: ADME, Canis lupus familiaris, Microsome; settings: 1 h; outline: as §4
[23] = Metabolic stability in human liver microsomes assessed as half life at 1 uM incubated upto 60 mins in presence of NADPH by LC-MS/MS analysis; type: ADME, Microsome; settings: 1 h; outline: as §4
[24] = tested on: enterovirus D68; assay: Antiviral activity against Enterovirus D68 infected in human RD cells assessed as increase in viral RNA release temperature at 10 ug/ml incubated for 15 mins by particle release thermal stability assay (reference value: 52 degree C); type: functional; settings: dose 10 µg/ml, 0.25 h
[25] = tested on: enterovirus D68; assay: Antiviral activity against Enterovirus D68 infected in human RD cells assessed as inhibition of VP1 expression level incubated for 1.5 hrs by Western blot analysis; type: functional, organism-based; settings: dose 0.1-10 µM, DDE = dose-dependent effect
Outline: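 RD cells (8.0 × 10^4 per well) were grown for 24 h, then infected with EV-D68 at MOI 0.01 for 1.5 h with gradient-diluted compound or DMSO. Lysates were made at 12 hpi in RIPA buffer and run on 10% SDS-PAGE. Blots were probed with anti-EV-D68 VP1 and anti-tubulin antibodies, with HRP secondary and ECL detection.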

[26] = tested on: enterovirus D68; assay: Antiviral activity against Enterovirus D68 infected in human RD cells assessed as inhibition of VP1 expression level incubated for 12 hrs by Hoechst 33342 staining based immunofluorescence assay; type: functional, organism-based; settings: dose 0.1-10 µM, DDE = dose-dependent effect
Outline: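 RD cells were infected with EV-D68 at MOI 1 together with compound for 12 h. Cells were fixed in 4% formaldehyde for 30 min and permeabilized in 0.1% Triton X-100 for 30 min, then blocked with 5% bovine serum. Staining used rabbit anti-VP1 with an Alexa-546 secondary and 1 μM Hoechst33342 nuclear stain, imaged by fluorescence microscopy.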

[27] = tested on: enterovirus D68; assay: Antiviral activity against Enterovirus D68 infected in human RD cells assessed as inhibition of viral replication at 1 uM incubated for 1.5 hrs by crystal violet staining based plaque formation assay; type: functional, organism-based
Outline: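 Overnight RD monolayers received serially diluted virus stock plus compound for 1.5 h. Supernatant was removed and cells were overlaid with 2× DMEM containing 2% low-melting agarose. At 72 hpi cells were fixed with 4% paraformaldehyde for 4 h at room temperature and stained with 1% crystal violet to count plaques.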

[28] = tested on: enterovirus D68; assay: Antiviral activity against Enterovirus D68 infected in human RD cells assessed as reduction in thermal inactivation of virus at 55 degreeC at 12.5 uM incubated for 72 hrs by TCID50 assay; type: functional, organism-based
Outline: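 Compound at 12.5 μM or DMSO was incubated with EV-D68 (2 × 10^6 PFU/ml) at 33 °C for 30 min. The mixture was heated for 2 min at temperatures between 37 and 59 °C, then cooled to 4 °C. Residual titre was measured by TCID50 on RD cells: 10-fold virus dilutions, CPE scored after 72 h, Reed–Muench calculation.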

[29] = tested on: enterovirus D68; assay: Antiviral activity against Enterovirus D68 infected in human RD cells assessed as inhibition of viral replication at 2 uM treated for 1 hr by qRT-PCR analysis; type: functional, organism-based
Outline: (§5)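 RD cells grown for 24 h were infected at 0 h with EV-D68 (MOI 0.01), and virus was washed off at 1 hpi. Compound at 2 μM or DMSO was added over set windows (0–1 h, after 1 hpi, or 0–14 h). Supernatants were collected at 14 hpi. Viral RNA copies were measured by qRT-PCR against a copy-number standard curve. Values are mean ± SD.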

[30] = tested on: enterovirus D68; assay: Antiviral activity against Enterovirus D68 infected in human RD cells assessed as inhibition of viral replication at 2 uM treated for 14 hrs by qRT-PCR analysis; type: functional, organism-based; outline: as §5
[31] = Enterovirus D, STL-2014-12, RD, 72 h

## CCOC(=O)c1ccc(OCCC2CCN(c3ccc(C)nn3)CC2)cc1 [PIRODAVIR]
[1]
  EC50: 1610 nM

## CCc1nc(-c2cnc3ccc(-c4ccc(N)cc4)cc3c2)no1.Cl
[2]; rd
  EC50: 80 nM
[3]
  Ratio CC50/EC50: > 139
[4]
  EC50: 70 nM
[5]
  EC50: 60 nM
[6]
  selectivity ratio: > 159
[7]
  selectivity ratio: > 185
[8]
  EC50: 70 nM
[9]
  selectivity ratio: > 159
[10]
  C0: 1370 ng/mL
[11]
  t1/2: 0.309 h
[12]
  AUCt: 157 ng·h/mL
[13]
  AUC: 158 ng·h/mL
[14]
  t1/2: 1.06 h
[15]
  Cmax: 36.1 ng/mL
[16]
  Tmax: 0.417 h
[17]
  AUC: 49.5 ng·h/mL
[18]
  AUC: 53.8 ng·h/mL
[19]
  F: 6.8%

## Nc1ccc(-c2ccc3ncc(-c4noc(C(F)(F)F)n4)cc3c2)cc1 [listing 1 of 2 here]
[2]; [31]
  EC50: 50 nM
[20]
  CC50: > 2500 nM
[3]
  Ratio CC50/EC50: > 50
[10]
  C0: 637 ng/mL
[11]
  t1/2: 1.92 h
[12]
  AUCt: 253 ng·h/mL
[13]
  AUC: 268 ng·h/mL
[14]
  t1/2: 1.21 h
[15]
  Cmax: 108 ng/mL
[16]
  Tmax: 1 h
[17]
  AUC: 307 ng·h/mL
[18]
  AUC: 320 ng·h/mL
[19]
  F: 23.9%
[21]
  t1/2: 0.683 h
[22]
  t1/2: 0.288 h
[23]
  t1/2: 2.47 h
[24]
  T: 55 °C

## CCc1nc(-c2cnc3ccc(-c4ccc(N)cc4)cc3c2)no1
[25]
  Activity: Dde
[26]
  Activity: Dde
[27]
  Activity: Active

## Cl.Nc1ccc(-c2ccc3ncc(-c4noc(C(F)(F)F)n4)cc3c2)cc1
[2]; rd
  EC50: 100 nM
[3]
  Ratio CC50/EC50: > 111
[4]
  EC50: 90 nM
[5]
  EC50: 90 nM
[6]
  selectivity ratio: > 123
[7]
  selectivity ratio: > 123
[8]
  EC50: 90 nM
[9]
  selectivity ratio: > 123

## Cc1cc(CCCOc2c(C)cc(-c3noc(C(F)(F)F)n3)cc2C)on1 [PLECONARIL]
[1]
  EC50: 430 nM
[2]; [31]
  EC50: 400 nM
[20]
  CC50: > 200000 nM
[3]; RD cells, read-out: Ratio CC50/EC50
  selectivity ratio: > 250
[4]
  EC50: 240 nM
[5]
  EC50: 300 nM
[6]
  selectivity ratio: > 417
[7]
  selectivity ratio: > 333
[8]
  EC50: 640 nM
[9]
  selectivity ratio: > 156
[28]
  Activity: Active

## Nc1ccc(-c2ccc3ncc(-c4noc(C(F)(F)F)n4)cc3c2)cc1 [listing 2 of 2 here]
[25]
  Activity: Dde
[26]
  Activity: Dde
[27]
  Activity: Active
[29]
  Activity: Active
[30]
  Activity: Active
[28]
  Activity: Active
